According to ChEMBL document CHEMBL1149096 (J Med Chem, 2004):
pEC50, pIC50, pKi: −log10 of the molar value. Active and inactive are the calls of the source. Square brackets hold non-standard residues; d marks the D form. Peptide text beside a SMILES is read from it. NMeF = CN[C@@H](Cc1ccccc1)C(=O)O

Experiments:
[1] = target: Delta-type opioid receptor (Mus musculus, UniProt P32300); test: Inhibitory concentration required for 50 percent inhibition of opioid receptor delta 1 induced contractions in mouse vas deferens (MVD) smooth muscle contraction assays; assay type: functional
Sequence of Delta-type opioid receptor (Mus musculus, UniProt P32300) (P32300 whole entry): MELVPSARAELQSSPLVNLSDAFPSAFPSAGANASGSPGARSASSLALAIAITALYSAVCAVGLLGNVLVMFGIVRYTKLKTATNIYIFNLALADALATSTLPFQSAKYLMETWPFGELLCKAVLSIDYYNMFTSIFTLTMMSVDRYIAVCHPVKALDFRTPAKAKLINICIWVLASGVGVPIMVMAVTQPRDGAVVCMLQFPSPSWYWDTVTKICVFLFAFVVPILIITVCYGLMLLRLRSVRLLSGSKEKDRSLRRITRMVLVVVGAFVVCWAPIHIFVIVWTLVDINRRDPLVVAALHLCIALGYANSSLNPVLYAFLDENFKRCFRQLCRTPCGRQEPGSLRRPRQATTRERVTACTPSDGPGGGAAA
Procedure, shortened: (§1)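 Electrically stimulated MVD (male ICR mice, 25-40 g) and GPI longitudinal muscle myenteric plexus strips (male Hartley guinea pigs, 250-500 g). Baths held 37 °C oxygenated Krebs bicarbonate (Mg-free for MVD), tension 1 g GPI / 0.5 g MVD. Stimulation 0.1 Hz, 0.4 ms pulses (2 ms MVD), supramaximal voltage. […] IC50 from two to four tissues by nonlinear least squares.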

Mu-type opioid receptor [2] = target: T1, Mu-type opioid receptor (Cavia porcellus, UniProt P97266); test: Inhibitory concentration for inhibition of Opioid receptor mu 1 induced contractions in guinea pig ileum (GPI) smooth muscle assays; assay type: functional, tissue-based
T1 sequence (P97266 whole entry): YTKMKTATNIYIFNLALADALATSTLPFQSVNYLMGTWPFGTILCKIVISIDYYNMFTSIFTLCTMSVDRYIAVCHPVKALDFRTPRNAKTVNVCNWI
Procedure, shortened: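 Electrically stimulated MVD (male ICR mice, 25-40 g) and GPI longitudinal muscle myenteric plexus strips (male Hartley guinea pigs, 250-500 g). Baths held 37 °C oxygenated Krebs bicarbonate (Mg-free for MVD), tension 1 g GPI / 0.5 g MVD. Stimulation 0.1 Hz, 0.4 ms pulses (2 ms MVD), supramaximal voltage. IC50 from two to four tissues by nonlinear least squares.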

[3] = target: Delta-type opioid receptor (Mus musculus) (UniProt P32300); conditions: Vas deferens; filed as agonist
Sequence of Delta-type opioid receptor (Mus musculus) (P32300 whole entry): as the sequence (P32300 whole entry) above

[4] = target: Mu-type opioid receptor (Cavia porcellus) (UniProt P97266); conditions: Ileum, filed as agonist
Sequence of Mu-type opioid receptor (Cavia porcellus) (P97266 whole entry): as the sequence (P97266 whole entry) above

[5] = target: Delta-type opioid receptor (Rattus norvegicus, UniProt P33533); test: Binding affinity at opioid receptor delta 1 by displacement of [3H]DADLE in rat brain membrane; assay type: cell membranes
Sequence of Delta-type opioid receptor (Rattus norvegicus, UniProt P33533) (P33533 whole entry): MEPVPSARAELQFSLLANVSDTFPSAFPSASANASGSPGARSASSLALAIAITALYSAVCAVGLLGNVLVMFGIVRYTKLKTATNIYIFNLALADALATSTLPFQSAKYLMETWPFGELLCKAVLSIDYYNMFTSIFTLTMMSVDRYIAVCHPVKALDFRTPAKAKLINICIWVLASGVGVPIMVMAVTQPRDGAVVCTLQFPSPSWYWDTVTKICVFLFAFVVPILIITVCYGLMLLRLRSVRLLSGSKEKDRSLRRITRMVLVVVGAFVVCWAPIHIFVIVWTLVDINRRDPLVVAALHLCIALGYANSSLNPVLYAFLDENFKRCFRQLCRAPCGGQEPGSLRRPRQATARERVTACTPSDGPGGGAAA

[6] = target: T2, Kappa-type opioid receptor (Cavia porcellus, UniProt P41144); test: Binding affinity at Opioid receptor kappa 1 by displacement of [3H]U-69593 in guinea pig brain membranes; assay type: cell membranes, Membrane
T2 sequence (P41144 whole entry): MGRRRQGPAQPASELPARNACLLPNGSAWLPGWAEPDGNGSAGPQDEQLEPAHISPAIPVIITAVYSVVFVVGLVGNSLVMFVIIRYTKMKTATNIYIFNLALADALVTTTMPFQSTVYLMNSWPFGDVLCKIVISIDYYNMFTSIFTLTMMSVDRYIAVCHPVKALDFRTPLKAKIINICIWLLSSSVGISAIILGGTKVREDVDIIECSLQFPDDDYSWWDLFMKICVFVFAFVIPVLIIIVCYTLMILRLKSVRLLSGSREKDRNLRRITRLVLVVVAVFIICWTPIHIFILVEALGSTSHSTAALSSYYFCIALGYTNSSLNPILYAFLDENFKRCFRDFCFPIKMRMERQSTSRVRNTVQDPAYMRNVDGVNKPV

Cavia porcellus [7] = species: Cavia porcellus; test: Selectivity given as ratio of kappa receptor to delta receptor
[8] = target: Opioid receptors; mu & delta (Rattus norvegicus) (UniProt P33533+P33535); test: Selectivity given as ratio of mu receptor to delta receptor; assay type: protein assay
Sequence of Opioid receptors; mu & delta (Rattus norvegicus) (P33533 whole entry, looked up): as the sequence (P33533 whole entry) above
Sequence of Opioid receptors; mu & delta (Rattus norvegicus) (P33535 whole entry, looked up): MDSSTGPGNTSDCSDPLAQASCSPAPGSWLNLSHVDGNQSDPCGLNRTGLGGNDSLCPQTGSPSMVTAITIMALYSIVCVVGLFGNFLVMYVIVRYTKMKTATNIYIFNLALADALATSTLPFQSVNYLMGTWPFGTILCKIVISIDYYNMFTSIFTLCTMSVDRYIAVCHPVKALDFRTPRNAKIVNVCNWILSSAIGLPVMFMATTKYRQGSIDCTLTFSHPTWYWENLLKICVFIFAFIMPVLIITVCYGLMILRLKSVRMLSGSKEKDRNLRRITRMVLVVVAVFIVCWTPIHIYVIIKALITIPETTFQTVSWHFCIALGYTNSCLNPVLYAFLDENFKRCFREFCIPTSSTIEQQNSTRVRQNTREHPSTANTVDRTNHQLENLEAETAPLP

Mu-type opioid receptor [9] = target: Mu-type opioid receptor (Rattus norvegicus, UniProt P33535); test: Binding affinity at Opioid receptor mu 1 by displacement of [3H]DAMGO at 1.4 to 3.0 nM in rat brain membrane; assay type: cell membranes
Sequence of Mu-type opioid receptor (Rattus norvegicus, UniProt P33535) (P33535 whole entry): as the sequence (P33535 whole entry, looked up) above
Procedure, shortened: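 Rat brain membranes freshly homogenised in ice-cold 10 mM Tris-HCl pH 7.0, centrifuged twice at 30000g, then resuspended in 50 mM Tris-HCl pH 7.4. […] Nonspecific binding was defined with 20 µM levallorphan. Two experiments were pooled and fitted by logistic regression, with Ki = IC50/(1+[L]/Kd).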

[10] = target: Delta-type opioid receptor (Mus musculus) (UniProt P32300); test: Agonist activity by the maximum response towards opioid receptor delta 1 induced contractions in mouse vas deferens (MVD) smooth muscle contraction assays; assay type: functional, tissue-based; procedure, shortened: as §1
[11] = target: Delta-type opioid receptor (Mus musculus) (UniProt P32300); conditions: Vas deferens
[12] = target: Mu-type opioid receptor (Cavia porcellus) (UniProt P97266); conditions: Ileum
Mus musculus [13] = species: Mus musculus; test: Antinociceptive effect was determined by the ability to exhibit 80% reduction of naloxone induced sensitivity; Yes; assay type: functional, organism-based
Mus musculus [14] = test: Analgesic activity was calculated at time of peak drug effect when administered (icv) in mouse warm-water tail withdrawal assay; assay type: functional
Procedure, shortened: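 Male ICR mice dosed icv (5 µL; water or 100% DMSO) under light ether anaesthesia. 55 °C warm-water tail withdrawal read at 10-180 min, cutoff 10 s. %MPE = 100 × (test − control)/(cutoff − control). A50 and 95% CI taken at peak effect by linear regression.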

Mu-type opioid receptor [15] = target: T1, Mu-type opioid receptor; test: Apparent binding affinity of compound was determined by antagonism towards Opioid receptor mu 1in [35S]GTP-gamma-S, binding assay in guinea pig caudate; i = could not be calculated because of agonist activity; assay type: functional
[16] = target: T2, Kappa-type opioid receptor; test: Agonistic activity towards Opioid receptor kappa 1 was determined in [35S]GTP-gamma-S, binding assay in guinea pig caudate; assay type: functional
Procedure, shortened: (§2)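 Guinea pig caudate membranes (10-20 µg protein) incubated 3 h at 22 °C in Tris-HCl pH 7.4 containing 100 mM NaCl, 10 mM MgCl2, 1 mM EDTA, 100 µM GDP and 0.05-0.1 nM [35S]GTP-γ-S, then filtered and counted. Nonspecific binding defined with 10 µM GTP-γ-S. Site isolation used CTAP, nor-BNI, NTI or TIPP. […] Three experiments pooled; logistic fit.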

Mu-type opioid receptor [17] = target: T1, Mu-type opioid receptor; test: Agonistic activity towards Opioid receptor mu 1 was determined in [35S]GTP-gamma-S, binding assay in guinea pig caudate; g = not active as an agonist; assay type: functional; conditions: for pEC50: read-out: EC50; procedure, shortened: as §2
Mus musculus [18] = species: Mus musculus; test: Antinociceptive effect was determined at 100 nM in mouse; assay type: functional
[19] = target: T2, Kappa-type opioid receptor; test: Inhibitory concentration required for 50% inhibition of antagonism towards Opioid receptor kappa 1 in [35S]GTP-gamma-S, binding assay in guinea pig caudate; assay type: functional
Mu-type opioid receptor [20] = target: T1, Mu-type opioid receptor; test: Apparent binding affinity of compound was determined by antagonism towards Opioid receptor mu 1 in [35S]GTP-gamma-S, binding assay in guinea pig caudate; assay type: functional
Cavia porcellus [21] = species: Cavia porcellus; conditions: Ileum, filed as agonist
[22] = target: Delta-type opioid receptor (Mus musculus) (UniProt P32300); conditions: Vas deferens; filed as agonist; remark: listed apart in the source
Mus musculus [23] = species: Mus musculus; test: Antinociceptive effect was determined by the ability to exhibit 80% reduction of naloxone induced sensitivity; No; assay type: functional, organism-based
[24] = target: T2, Kappa-type opioid receptor; test: Apparent binding affinity of compound was determined by antagonism towards Opioid receptor kappa 1 in [35S]GTP-gamma-S, binding assay in guinea pig caudate; assay type: functional
[25] = target: T2, Kappa-type opioid receptor; test: Agonistic activity towards Opioid receptor kappa 1 was determined in [35S]GTP-gamma-S, binding assay in guinea pig caudate; g = not active as an agonist; assay type: functional; procedure, shortened: as §2
Mu-type opioid receptor [26] = target: T1, Mu-type opioid receptor; test: Agonistic activity towards Opioid receptor mu 1 was determined in [35S]GTP-gamma-S, binding assay in guinea pig caudate; assay type: functional; procedure, shortened: as §2
[27] = target: Delta-type opioid receptor (Mus musculus) (UniProt P32300); conditions: Vas deferens; filed as agonist; remark: listed apart in the source
[28] = target: Mu-type opioid receptor (Cavia porcellus) (UniProt P97266); conditions: Ileum, filed as agonist; remark: listed apart in the source
Mu-type opioid receptor [29] = target: T1, Mu-type opioid receptor; test: Antagonism of compound towards Opioid receptor mu 1 was determined using PL-017 in guinea pig ileum (GPI) smooth muscle contraction assays; d = agonist effect was observed; assay type: functional, tissue-based
[30] = target: Mu-type opioid receptor (Cavia porcellus) (UniProt P97266)
Mus musculus [31] = species: Mus musculus; test: Antinociceptive effect was determined by the ability to exhibit 80% reduction of naloxone induced sensitivity; Partial; assay type: functional, organism-based
Mus musculus [32] = species: Mus musculus; test: Antinociceptive effect was determined at 300 nM in mouse; assay type: functional

Compound: CN(C(=O)[C@@H]1CCCN1C(=O)[C@@H](N)Cc1ccc(O)cc1)[C@@H](Cc1ccccc1)C(=O)N1CCC[C@@H]1C(N)=O (H-YP[NMeF][dP]-NH2)
- pIC50 [1]: 6.61
- pIC50 (Mu-type opioid receptor [2]): 7.23
- Ke [3]: Agonist
- Ke [4]: Agonist

Compound: COc1ccc2c3c1O[C@H]1c4ncc(-c5ccccc5)cc4C[C@@]4(O)[C@@H](C2)N(C)CC[C@]314
- pKi [5]: 7.47
- pKi [6]: < 5.00
- Ratio (Cavia porcellus [7]): > 294
- Ratio [8]: 26
- pKi (Mu-type opioid receptor [9]): 6.05

Compound: Oc1ccc2c3c1O[C@H]1c4ncc(-c5ccccc5)cc4C[C@@]4(O)[C@@H](C2)N(CC2CC2)CC[C@]314
- Response [10]: 4.7%
- Ratio (Cavia porcellus [7]): 20
- Ratio [8]: 16
- Ke [11]: 3.7 nM
- Ke [12]: 43 nM

Compound: CN1CC[C@]23c4c5ccc(O)c4O[C@H]2c2ncc(-c4ccc(Cl)cc4)cc2C[C@H]3[C@H]1C5
- Activity (Mus musculus [13]): Active
- A50 (Mus musculus [14]): 42.8 nM
- Ki (Mu-type opioid receptor [15]): Agonist
- EC50 [16]: Not Active
- pEC50 (Mu-type opioid receptor [17]): 6.05
- pIC50 (Mu-type opioid receptor [2]): 6.75
- Ratio (Cavia porcellus [7]): 18
- Ratio [8]: 34
- Ke [11]: 21.9 nM
- Ke [4]: Agonist

Compound: CN1CC[C@]23c4c5ccc(O)c4O[C@H]2c2ncc(-c4ccc(Cl)c(Cl)c4)cc2C[C@H]3[C@H]1C5
- Activity (Mus musculus [18]): 44%
- pKi [19]: 5.32
- pKi (Mu-type opioid receptor [20]): < 6.00
- EC50 [16]: Not Active
- pEC50 (Mu-type opioid receptor [17]): 5.88
- pIC50 (Mu-type opioid receptor [2]): 6.35
- Ratio (Cavia porcellus [7]): 75
- Ratio [8]: 25
- Ke (Cavia porcellus [21]): Agonist
- Ke [22]: Agonist

Compound: CN1CC[C@]23c4c5ccc(O)c4O[C@H]2c2ncc(-c4ccccc4)cc2C[C@@]3(O)[C@H]1C5
- Activity (Mus musculus [18]): 64%
- Activity (Mus musculus [23]): inactive
- pKi [24]: < 6.00
- pKi (Mu-type opioid receptor [20]): < 6.00
- EC50 [25]: Not Active
- pEC50 (Mu-type opioid receptor [26]; read-out: EC50): 6.18
- pIC50 (Mu-type opioid receptor [2]): 6.68
- Ratio (Cavia porcellus [7]): 124
- Ratio [8]: 9
- Ke [27]: Agonist
- Ke [28]: Agonist

Compound: CN1CC[C@]23c4c5ccc(O)c4O[C@H]2c2ncc(-c4ccccc4)cc2C[C@H]3[C@H]1C5
- Activity (Mus musculus [13]): Active
- Activity (Mus musculus [18]): 48%
- pKi [24]: < 6.00
- pKi (Mu-type opioid receptor [20]): < 6.00
- pEC50 (Mu-type opioid receptor [29]): 5.99
- EC50 (Mu-type opioid receptor [26]): Not Active
- pIC50 (Mu-type opioid receptor [2]): 7.01
- Ratio (Cavia porcellus [7]): 43
- Ratio [8]: 13
- Ke [3]: Agonist
- Ke [30]: inactive

Compound: CN1CC[C@]23c4c5ccc(O)c4O[C@H]2c2ncc(-c4ccc(Cl)cc4)cc2C[C@@]3(O)[C@H]1C5
- Activity (Mus musculus [31]): Weak activity
- Activity (Mus musculus [32]): 43%
- pKi [5]: 8.41
- EC50 [25]: Not Active
- Response [10]: 58%
- EC50 (Mu-type opioid receptor [17]): Not Active
- Ratio (Cavia porcellus [7]): 120
- Ratio [8]: 59
- Ke [11]: 38.2
- Ke [28]: Agonist
